Screening results deposited in PubChem BioAssay by The Scripps Research Institute Molecular Screening Center.
Shown are actives, neighbours in structure and some others; about 1.4% of the full set was active somewhere.
SIAE inh = human SIAE inhibitors, primary screen, biochemical, fluorescence polarization, FP-Rh probe, 1536-well HTS; Sialate O-acetylesterase (Homo sapiens), Q9HAT2; SIAE FP-Rh probe binding; inhibition, % at 9.66 µM; 370,000 compounds, 0.69% hits;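 active = inhibition above a cutoff: mean of compounds within the control limits plus 3 SD of those, cut at about 17% in these data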;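 note: 0% = plate median of compound wells and 100% = probe without SIAE protein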
HTRA1 inh = HTRA1 serine protease inhibitors, primary screen, biochemical, fluorescence polarization, HTS; inhibition, % at 5.96 µM; 340,000 compounds, 0.5% hits; recombinant HTRA1, FP-rhodamine activity-based probe; in the data active = inhibition above about 36%;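 note: 0% = enzyme with DMSO and 100% = wells lacking enzyme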
ABHD4 inh = ABHD4 inhibitors, primary screen, biochemical, fluorescence polarization, mouse; (Lyso)-N-acylphosphatidylethanolamine lipase (Mus musculus), Q8VD66; purified mABHD4, FP-Rh probe fluorescence polarization; inhibition, % at 8.92 µM; 370,000 compounds, 0.54% hits;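 active = inhibition exceeding the mean over every tested compound plus 3 SD, cut at about 30% in these data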;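 note: 0% = plate median of compound wells and 100% = S159A mutant with DMSO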
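Assay system: mABHD4 protein; medium: HEPES pH 7.0, NaCl, Pluronic buffer; dosing: 8.92 µM, single dose; schedule: 45 min + 60 min at 25 °C; signal: FP readout, ex 525 nm / em 598 nm; read-out: normalized percent inhibition of probe labeling; repeats: single replicate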
RBBP9 inhibitor = human RBBP9 inhibitors, primary screen, biochemical, fluorescence polarization, FP-Rh probe, HTS; AID 1515, 2009; Serine hydrolase RBBP9 (Homo sapiens), O75884; inhibition, % at 7.94 µM; recombinant RBBP9; 220,000 compounds, 0.2% hits;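 active = inhibition above the campaign mean of all tested compounds plus 3 SD, cut at about 14% in these data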;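 note: plate controls were DMSO wells with RBBP9 for no effect and wells lacking RBBP9 protein for full effect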
Target sequence (O75884 whole entry, looked up): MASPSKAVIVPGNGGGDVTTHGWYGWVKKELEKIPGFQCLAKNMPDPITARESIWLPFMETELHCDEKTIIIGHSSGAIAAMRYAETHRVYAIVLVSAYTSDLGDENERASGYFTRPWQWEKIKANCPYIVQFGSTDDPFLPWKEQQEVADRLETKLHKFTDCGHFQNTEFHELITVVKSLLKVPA
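System: RBBP9 protein / Quantity: 2.5 µM RBBP9 dispensing solution, before mixing / Also added: Serine-hydrolase probe FP-Rh, 375 nM pre-mixing / Dosing: 7.94 µM single dose, 0.794% DMSO / Timing: enzyme-compound preincubation 30 min, then probe labeling 45 min, 25 °C / Signal: FP readout at 525/598 nm / Controls: DMSO-treated enzyme wells and wells lacking RBBP9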
ABHD4 confirm = ABHD4 inhibitors, retest, confirmation, biochemical, fluorescence polarization, mouse. 1,800 compounds, 55% hits. inhibition, % at 8.92 µM. purified mABHD4, FP-Rh probe fluorescence polarization. shares compounds with ABHD4 inh. AID 720658, 2013;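 active = mean inhibition across replicates above the hit cutoff set in the primary screen, cut at about 30% in these data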;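 note: 0% = wild-type ABHD4 with DMSO and 100% = catalytically dead S159A mutant with DMSO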
* hit, by the source's call; / = not tested or not shown.

SMILES	SIAE inh	HTRA1 inh	ABHD4 inh	RBBP9 inhibitor	ABHD4 confirm
CCOC(=O)c1c2c(n(C)c1C)C(=O)C(=O)c1ccc(Br)cc1-2	0.9	6.7	1.9	6.1	/
O=C1CCSc2cccc3cccc(c23)N1	-4.4	-8.7	5.2	6.3	/
O=C(N/N=C/c1sc(N2CCOCC2)nc1-c1ccccc1)c1ccccc1O	11.7	25.0	12.5	-10.0	/
CC(=O)c1ccc(NC(=O)CSc2nnc(-c3ccco3)c(-c3ccco3)n2)cc1	7.9	20.0	45.1*	1.4	29.5*
Cc1ccc(S(=O)(=O)N2CN(Cc3ccco3)c3nc4ccccc4nc32)cc1	-4.0	-20.1	-8.6	-1.3	/
C(=NNc1ccc2ccccc2n1)c1ccccn1	7.2	/	44.5*	/	12.5
Oc1cc2c(cc1O)[C@H]1c3ccc(O)c(O)c3OC[C@@]1(O)C2	-9.1	23.7	33.0*	/	12.4
CCC(NC(=O)Nc1ccc(O)cc1)(C(F)(F)F)C(F)(F)F	11.9	28.3	61.9*	24.0*	27.8
O=C(COC(=O)c1ccccc1O)Nc1cccc(S(=O)(=O)N2CCCC2)c1	-3.1	-19.8	-14.9	/	/
Clc1ccc2ccc3cccnc3c2n1	0.1	-3.4	6.0	/	/
COc1ccccc1CNc1nc(NCc2ccc(C(C)C)cc2)c2sccc2n1	10.2	/	35.6*	/	33.6*
Cc1ccc(C(=O)NNC2=Nc3cccc4cccc2c34)cc1	-2.3	10.7	30.0*	-7.0	22.7
O=C1NCCCc2c1oc1ccc(O)cc21	5.1	-3.2	-5.4	-7.3	/
O=C(O)c1cc(N/N=C/c2ccc(-c3ccccc3)cc2)ccc1Cl	-1.9	10.9	11.1	/	/
CN(C)CCOC(=O)COc1ccc(Cl)cc1	3.7	7.8	62.3*	/	-4.3
CCOc1ccccc1N1CCN(C(=O)c2cc(-c3cccnc3)nc3c(Cl)cccc23)CC1	/	-1.8	/	/	/
O=C(CSc1nnc(-c2ccco2)c(-c2ccco2)n1)c1ccccc1	10.4	27.0	45.8*	-9.2	17.3
O=Cc1ccc2c(c1)OCCOCCOCCOCCO2	2.7	5.3	-1.5	/	/
C/C=C/COC(=O)c1[nH]c2c(c1C)C(=O)CC(c1ccco1)C2 (configuration not stated)	3.4	-10.3	31.9*	-4.5	-14.3
O=C(Nc1ccc(F)c(Cl)c1)c1ccc2sc([C@@H]3O[C@H](CO)[C@H](O)[C@H](O)[C@H]3O)nc2c1	-3.9	/	-4.4	/	/
CC/C(C)=N/Nc1nc2c(c(=O)[nH]c(=O)n2C)n1Cc1ccccc1	-3.8	11.3	34.3*	/	18.4
C[C@@H]1ON(C)[C@H]2C[C@H]3c4[nH]c5c(-c6ccc(C(F)(F)F)cc6)cccc5c4CCN3C(=O)[C@@H]12	-6.7	/	29.6*	/	29.0
COc1ccc(OC)c(C2Nc3c(Cl)ccc(C(=O)O)c3C3C=CCC32)c1 (configuration not stated)	5.6	16.3	46.5*	-1.9	21.7
O=C(CCN1C(=O)/C(=C/c2ccc(Cl)cc2)SC1=S)Nc1cccc(C(=O)O)c1	8.3	2.7	-1.2	/	/
Nc1c(Br)cc2c([nH]c(=O)c3ccccc32)c1Br	8.3	20.1	42.5*	/	36.8*
SMILES	SIAE inh	HTRA1 inh	ABHD4 inh	RBBP9 inhibitor	ABHD4 confirm
C(=N\Nc1nc2ccccc2s1)/c1ccccn1	0.5	/	37.3*	4.4	39.8*
Cc1cc(C)cc(NCc2cc3c(cc2[N+](=O)[O-])OCO3)c1	11.3	5.8	31.4*	-1.6	14.1
CCCCCN=C(N)N/N=C/c1c[nH]c2ccc(OC)cc12	-4.5	11.9	40.7*	/	53.8*
CCN(CC)C(=O)Cn1c2ccccc2c2nc3n(c(=O)c21)CCS3	-1.2	/	3.7	/	/
O=C(COc1nsnc1N1CCOCC1)N/N=C/c1ccccc1O	2.9	0.2	-3.5	-8.8	/
O=C(O)c1cc(N/N=C/C=C/c2ccccc2[N+](=O)[O-])ccc1Cl	3.9	10.2	30.1*	1.8	35.8*
